The record followed here is PubChem BioAssay AID720717 (ICCB-Longwood Screening Facility, Harvard Medical School, 2013).

Molecules are shown by their SMILES. “And” between values parts separate entries of the source, which are not always exact repeats. Identical values can stand only once. Hit rate of the full screen: of about 51,000 compounds, about 150 (0.29%) were called active. For the sample, actives were picked, then their nearest neighbours and some compounds at random. A number with no mark means an inactive call.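 The calls were made as follows: active = both repeat wells score below -2 in polarization z-score versus plate sample wells, excluding overly bright wells; inactive = the rest.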

This test has as its system LANA (ORF73) N-terminal peptide binding to nucleosomes, Human herpesvirus 8. The experiment in a line: inhibitors of KSHV LANA-nucleosome binding, primary screen, biochemical, fluorescence polarization, FITC-LANA1-23, chicken nucleosomes (AID 720717). As to conditions: FITC-LANA1-23 / chicken nucleosome fluorescence polarization; stronger effect = lower value. The method, boiled down: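 Assay system: purified chicken nucleosomes with FITC-labelled LANA N-terminal peptide (1-23) / Probe or stimulus: 50 nM FITC-LANA1-23 probe / Compound dosing: pin-transferred compound, 100 nL / Times: compound with peptide–nucleosome mix 10–45 min at room temperature / Technique: fluorescence polarization, 480 nm excitation, 535 nm parallel and perpendicular emission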
Take `Cc1ccccc1-c1n[nH]n2c1nc(=O)c1cc(Cl)ccc12`: the z-score was 0.639.
`Cc1ccc(C(CC(=O)O)c2ccccc2)c(O)c1` (centres undefined): the z-score was 0.53.
Consider `Cc1cc(C)n(C(C)CC(=O)Nc2ccc(CN3CCC(C)CC3)cc2)n1` (centres undefined), for which the z-score is -0.62.
`N#CC1=C(SCC(N)=O)NC2=C(C(=O)CCC2)C1c1ccco1` (centres undefined): the z-score was 0.283.
With `Cc1sc(-c2cccs2)nc1O`, the z-score is -0.538.
With `COc1ccc(NC(=O)c2cn(-c3ccccc3)nc2SC)cc1`, the z-score was -0.623.
As for `CS(=O)(=O)C1=NSC2=NC(=O)/C(=C\c3ccco3)C(=N)N21`, the z-score is -0.748.
Regarding `O=C(NCc1ccncc1)C1CCN(C(=O)c2cccc(Cl)c2)CC1`, the z-score was 0.832.
As to `COCCNC(=O)c1cccc(OC(C)C)c1`, the z-score is 0.494.
As for `CCn1cc(S(=O)(=O)Nc2cc(C)on2)cn1`, the z-score is -2.19 (active).
In the case of `COc1ccc(CCN(C)C2CCNCC2)cc1OC`, the z-score is -0.052.
Turning to `O=C(CSc1ncccn1)N1CCCC1`, the z-score is -0.327.
With `Cc1occc1-c1nnc2n1N=C(c1ccc(-c3cc(Cl)ccc3Cl)o1)CS2`, the z-score was -0.0445.
Take `COC(=O)c1nnn(-c2nonc2N)c1CN1C(=O)c2ccccc2C1=O`: the z-score is -0.366.
As to `CCOC(=O)c1cc(-c2ccc(C)cc2)n(CCC(=O)Nc2nccs2)c1C`, the z-score is 0.181.
With `Cc1ccc(-n2nc(C)c(C(=O)O)n2)cc1`, the z-score was -0.785.
The result for `COc1ccc(C(=O)Nc2ccccc2C(=O)NCc2ccco2)cc1` reads 0.333; that for `CN(C)C(=O)CN1CCC(N2CCCCC2)CC1`, -0.624.
As to `CC(=O)N1c2ccccc2NC(=O)C1CC(=O)Nc1cccc(C)c1` (centres undefined), the z-score was 2.28.
Consider `CCN(CC)S(=O)(=O)c1c(C)nn(S(=O)(=O)c2ccccc2)c1C`, for which the z-score was 1.21.
With `Cc1ccc2c(c1)-c1onc(C(=O)N3CCCCC3)c1CO2`, the z-score is -1.74.
The value for `O=C1CC(NC2CCN(S(=O)(=O)c3ccc(Cl)cc3)CC2)C(=O)N1` (centres undefined) was 2.47.
The value for `COc1ccc(C2C3=C(CCCC3=O)N(CC(=O)O)C3=C2C(=O)CCC3)cc1` was 1.54; that for `COc1cccc(N2C(=O)C=CC2=O)c1` was 0.499.
Consider `Nc1nonc1-n1nnc(C(=O)N=Nc2c(O)[nH]c3ccc(Br)cc23)c1-c1ccccc1`, for which the z-score is 0.712.
Consider `COc1ccc(Cn2ccc3nc4ccn(Cc5ccc(OC)cc5)c(=O)c4cc3c2=O)cc1`, for which the z-score was 0.327.
Turning to `Cc1ccc(S(=O)(=O)Nc2cccc(C(=O)N3CCCCC3)c2)cc1`, the z-score was 1.2.
On to `COc1cc(Br)cc(/C=N/O)c1O`, for which the z-score was -0.372.
Turning to `COc1cc(-c2nc3ccccn3c2NC2CCCC2)ccc1O`, the z-score is -0.532.
Consider `CCc1ccc2[nH]c(=O)c(CN(Cc3ccco3)C(=O)c3ccccc3)cc2c1`, for which the z-score is 0.0145.
Regarding `Clc1ccc(C2N=C(c3cnccn3)NN2)cc1` (centres undefined), the z-score is -2.98 (active).
Take `S=C(NCc1ccco1)Nc1nn(Cc2ccc(Cl)cc2Cl)cc1Cl`: the z-score was 1.51.
Turning to `Cc1[nH][nH]c(=O)c1C(c1cccc(Cl)c1)C(C#N)C#N` (centres undefined), the z-score is -0.349.
For `Cc1cc(C)nc(-n2nc(C)c3c2N(C)C(=O)CC3c2ccccc2Cl)n1` (centres undefined), the z-score is 0.097.
The result for `NNC(=O)Cc1csc(CC(N)=O)n1` reads -1.71; that for `CCN(CC)C(=O)Cc1c(C(=O)O)[nH]c2ccc(Cl)cc12`, 0.22; that for `CCOC(=O)C1=NNC2C(=O)N(c3cc(Cl)ccc3OC)C(=O)C12` (centres undefined), -0.513.
For `CC1CCC(NC(=O)CCCn2ncn3c(cc4occc43)c2=O)CC1` (centres undefined), the z-score is 0.64.
Regarding `O=C(CN1Cc2ccccc2C1=O)N1CC=C(c2ccccc2)CC1`, the z-score is -0.481.
The result for `Cc1cccc(-c2cc(C(=O)N3CCN(C(=O)c4ccco4)CC3)c3ccc(Cl)c(C)c3n2)c1` reads 0.0795; that for `O=C(Nc1ccc(Cl)cc1)Nc1cc(C(=O)NCC2CCCO2)ccc1N1CC2CC(C1)c1cccc(=O)n1C2` (centres undefined), 0.571; that for `S=c1[nH]nc(NCCc2ccccc2)s1`, 0.44.
The value for `CC(C)NC(=S)N/N=C/c1ccn[nH]1` was 0.944; that for `CCc1ccc(NS(=O)(=O)c2cnn(CC)c2)cc1` was -1.21; that for `Cc1cccc2cnn(CC(=O)N3CCc4ccccc4C3)c12` was 0.198.
As to `O=C(Cn1c(=O)oc2ccccc21)NC1CCN(Cc2ccccc2)CC1`, the z-score was -0.221.
Consider `COc1ccc(CNC(=O)NC2CCN(S(=O)(=O)c3ccc(OC)cc3)CC2)cc1`, for which the z-score is 0.0685.
Regarding `O=C(O)c1ccc(Sc2ccccc2C(=O)O)c(C(=O)O)c1`, the z-score was 0.129.
Turning to `CC[N+](C)(CC)CCC[n+]1c(-c2ccccc2)c2cc(N)ccc2c2ccc(N)cc21`, the z-score is -3.89 (active) and -3.44 (active).
The value for `O=C1C2C3C=CC(C3)C2C(=O)N1C1CC2CCC1C2` (centres undefined) was -0.407.
On to `N#CCn1cc(C(=O)C(F)(F)F)c2ccccc21`, for which the z-score is 0.359.
`Cc1nc(CC(=O)Nc2cccc(Cl)c2)cs1`: the z-score is -0.419.
Take `CCOC(=O)c1ccc2c(c1)sc1nc(-c3cccc(OC)c3)cn12`: the z-score is -1.21.
As for `OCc1cccnc1Sc1ccccc1`, the z-score was 0.147.
As for `O=S(=O)(c1cnc[nH]1)N1CCN(Cc2ccccc2)CC1`, the z-score was -0.596.
Regarding `COC(=O)c1ccccc1NC(=O)C(F)(F)F`, the z-score was -0.55.
The value for `O=C1CCCc2nc3nc(-c4ccncc4)nn3cc21` was -0.949; that for `CC1=CCCC(C)(C)C1/C=C/C(C)=N/O` (centres undefined) was -1.1.
The result for `O=C1NC(c2ccccc2)=NC1(Nc1ccccn1)C(F)(F)F` (centres undefined) reads 0.245.
For `Cc1cc(N2CCOCC2)nc2ccc(NC(=O)CCC(=O)NC3CCCCC3)cc12`, the z-score was 0.0965.
The value for `CCOC(=O)c1c(NC(=S)N2CCN(C(=O)c3ccco3)CC2)sc2c1CCCCCC2` was 0.494; that for `CCN1C(=O)C2C(c3cccs3)NC(C)(C(=O)OC)C2C1=O` (centres undefined) was -0.124; that for `CC(C)(Oc1ccc(Cl)cc1)C(=O)Nc1ccc2oc(-c3cccnc3)nc2c1` was 0.188.
In the case of `O=C(O)/C=C\C(=O)NCc1ccc2c(c1)OCO2`, the z-score is 0.273.
On to `CN(C)c1ccc(-c2nnc(-c3cccnc3)o2)cc1`, for which the z-score was -0.139.
The result for `O=C(c1cnc2sc(N3CCCCC3)nn2c1=O)N1CCCC1` reads -0.108; that for `CCn1c(N2CCN(C(=O)Nc3ccc(Cl)c(C(F)(F)F)c3)CC2)nc2ccccc21`, -1.36; that for `O=C1CCC(=O)N1C(c1ccccc1)c1ccccc1`, -0.605.
Consider `O=C(O)CN1CC(=O)Nc2ccccc21`, for which the z-score is 0.771.
Regarding `Cc1sc2nc(C)n(NC(N)=O)c(=O)c2c1C`, the z-score is 0.328.
On to `O=C1c2ccccc2OCC12COC(c1ccccc1)OC2` (centres undefined), for which the z-score was -1.2.
On to `CCOC(=O)C(N)Cc1c[nH]c2ccccc12` (centres undefined), for which the z-score was 0.0765.
Turning to `O=C1c2ccccc2C(=O)N1CNc1ccc(I)cc1`, the z-score is -0.239.
For `CN1C(=O)/C(=C/C=C2\SCCN2C)OC1=S`, the z-score is -2.92 (active).
`N/C(=N\OC(=O)CC1CCCCC1)c1ccccc1`: the z-score was -0.568.
Take `CCc1cccc2c(C=C(C#N)C#N)cn(CC(=O)NC3CCCC3)c12`: the z-score is 0.0985.
The value for `O=C(CC1OCCN(Cc2ccccc2)C1=O)Nc1ccc(F)cc1` (centres undefined) was 0.194; that for `CCOC(=O)NCc1cc(C(=O)O)ccc1O` was 0.19.
For `Cn1ncc(Br)c1-c1cccc(NC(=O)COCC(=O)O)c1`, the z-score was -1.14.
As for `CN(C)CCNC(=O)c1ccc(/C=C2\SC(=S)N(C)C2=O)cc1`, the z-score is 1.24.
In the case of `O=S1(=O)CCC(S(=O)(=O)NC2CCCC2)C1` (centres undefined), the z-score was -1.02.
Take `C=C(C)Cn1nc(C)c(-c2cc(C(=O)O)[nH]n2)c1C`: the z-score is -0.083.
The value for `Cc1ccc(NC(=O)CSC2=NC(=O)CC(=O)N2)cc1` was -0.876; that for `Cc1ccsc1/C=N/c1sc2c(c1C#N)CCCC2` was -0.764; that for `Cc1ccc(C(=O)NC(C(=O)O)c2ccccc2)cc1` (centres undefined) was 0.558.
Consider `Cc1cc(N2CC(C)CC(C)C2)nc2ccc(NC(=O)CCC(=O)NCc3ccco3)cc12` (centres undefined), for which the z-score was -1.27.
The result for `Cc1ccccc1NC(=O)N1CC(C)CC(C)C1` (centres undefined) reads -0.339.
The result for `COc1ccc(CCN2C(=O)CSC2c2ccc3cccc(O)c3n2)cc1OC` (centres undefined) reads 1.12; that for `COc1ccc(C(=O)N(C)C2CCCCC2)cc1`, -0.539.
The value for `CN(C(=O)CSc1nc(N)cc(=O)[nH]1)c1ccccc1` was -0.19; that for `C[C@]12CCC(=O)C=C1C=CC1C2CC[C@@]2(C)C1CC[C@@]21CCC(=O)O1` (some centres undefined) was 0.0125 and 0.276.
Consider `O=C(O)COc1ccc(CN2CCCC2)cc1`, for which the z-score is 0.199.
The result for `O=C(NCc1ccccn1)c1ccc2c(c1)CCN2S(=O)(=O)c1ccc(Cl)cc1` reads -0.107.
Turning to `CCCc1cc(SCC(=O)O)n2c(nc3ccccc32)c1C#N`, the z-score was -0.397.
`O=C(NC1CCCC1)c1[nH]nc2c1CCc1ccccc1-2`: the z-score was 0.227.
Regarding `CCS(=O)(=O)N1CCCC(c2nc3c(nnn3Cc3ccc(C)cc3)c(=O)[nH]2)C1` (centres undefined), the z-score was -1.1.
Turning to `Nc1nc(SC23CC4CC(CC(C4)C2)C3)ns1`, the z-score is -1.08.
As to `O=C(O)c1cccc2c1C(=O)N(C1CCCC1)C2`, the z-score was 0.735.
For the compound `O=C(Nc1ccc(Cl)cc1)c1ncoc1-c1cccs1`, the z-score was 0.41.
For `CN1C(=O)CC(N2CCN(C/C=C/c3ccccc3)CC2)C1=O` (centres undefined), the z-score was 0.0475.
As to `CC(=O)Oc1cc(-c2ccccc2)nn1C`, the z-score was 0.038.
The value for `Cc1ccc(Cn2cc(C(=O)Nc3cccnc3)ccc2=O)cc1` was -0.673; that for `COc1ccc(C(c2nnnn2C(C)(C)C)N2CCN(c3ccccc3)CC2)cc1` (centres undefined) was -0.537; that for `CC1=CC(C)C2(COC(CN3CCCCC3)OC2)C(C)C1` (centres undefined) was -0.0595.
